For assay [1], the target named is Tyrosine-protein kinase Fer (Homo sapiens) (UniProt P16591). In words: Inhibition of human recombinant FER at 15 nM in presence of ATP by radiometric assay relative to control.
Assay [2] concerns the target T1, Dual specificity mitogen-activated protein kinase kinase 6 (Homo sapiens) (UniProt P52564).
T1 sequence (whole entry): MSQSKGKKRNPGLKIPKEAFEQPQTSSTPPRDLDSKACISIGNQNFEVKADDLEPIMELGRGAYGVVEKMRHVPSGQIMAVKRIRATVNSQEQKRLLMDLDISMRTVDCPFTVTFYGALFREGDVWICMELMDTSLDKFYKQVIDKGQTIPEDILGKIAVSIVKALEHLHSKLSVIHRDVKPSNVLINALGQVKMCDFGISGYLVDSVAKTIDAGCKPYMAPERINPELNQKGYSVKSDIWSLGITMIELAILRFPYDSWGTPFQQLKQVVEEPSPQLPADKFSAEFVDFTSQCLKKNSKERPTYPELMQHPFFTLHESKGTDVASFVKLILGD
In words: Inhibition of human recombinant MAP2K6 at 15 nM related to control ULK1.

Assay [3] addresses 5'-AMP-activated protein kinase catalytic subunit alpha-1 (Homo sapiens) (UniProt Q13131). In words: Inhibition of human recombinant AMPKa1 at 15 nM in presence of ATP by radiometric assay relative to control. An outline of the steps:
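Panel of 327 recombinant human kinases, each assayed in vitro by radiometric activity assay in duplicate at a single inhibitor concentration per compound, chosen with reference to its ULK1 inhibition. Activity remaining was expressed as percent of vehicle control, and percent inhibition was calculated as 100 minus percent activity remaining.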

The target of assay [4] is Cyclin-dependent kinase 4 (Homo sapiens) (UniProt P11802). In words: Inhibition of human recombinant CDK4 at 40 nM in presence of ATP by radiometric assay relative to control.
The target of assay [5] is T2, Calcium/calmodulin-dependent protein kinase type IV (Homo sapiens) (UniProt Q16566).
T2 sequence (whole entry): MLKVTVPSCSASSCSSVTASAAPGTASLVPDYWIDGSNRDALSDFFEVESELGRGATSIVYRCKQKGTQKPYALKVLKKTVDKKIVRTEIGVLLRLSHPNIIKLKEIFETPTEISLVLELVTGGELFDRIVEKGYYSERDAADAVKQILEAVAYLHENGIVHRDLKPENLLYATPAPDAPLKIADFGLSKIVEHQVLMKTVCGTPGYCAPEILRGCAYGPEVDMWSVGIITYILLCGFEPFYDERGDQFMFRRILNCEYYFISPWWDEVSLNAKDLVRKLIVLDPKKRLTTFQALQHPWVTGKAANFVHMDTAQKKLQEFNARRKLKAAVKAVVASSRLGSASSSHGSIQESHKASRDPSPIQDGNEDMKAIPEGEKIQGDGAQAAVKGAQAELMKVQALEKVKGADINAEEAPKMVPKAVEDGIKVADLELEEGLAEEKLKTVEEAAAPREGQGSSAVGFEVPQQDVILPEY
In words: Inhibition of human recombinant CaMK4 at 40 nM in presence of ATP by radiometric assay relative to control.

For assay [6], the target named is T3, Serine/threonine-protein kinase 17A (Homo sapiens) (UniProt Q9UEE5).
T3 sequence (whole entry): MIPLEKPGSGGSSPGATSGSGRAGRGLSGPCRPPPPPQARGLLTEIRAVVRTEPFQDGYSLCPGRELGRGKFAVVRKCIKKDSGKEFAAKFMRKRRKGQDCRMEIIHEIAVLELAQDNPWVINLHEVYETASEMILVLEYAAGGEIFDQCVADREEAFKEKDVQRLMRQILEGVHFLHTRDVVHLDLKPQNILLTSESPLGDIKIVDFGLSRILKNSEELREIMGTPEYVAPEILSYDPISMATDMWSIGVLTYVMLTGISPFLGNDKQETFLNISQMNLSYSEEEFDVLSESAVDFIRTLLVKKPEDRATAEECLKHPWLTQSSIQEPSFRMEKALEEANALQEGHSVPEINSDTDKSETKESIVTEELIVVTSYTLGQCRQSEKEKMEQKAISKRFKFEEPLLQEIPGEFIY
In words: Inhibition of human recombinant DRAK1 at 40 nM related to control ULK1.

The target of assay [7] is T4, TGF-beta receptor type-1 (Homo sapiens) (UniProt P36897).
T4 sequence (whole entry): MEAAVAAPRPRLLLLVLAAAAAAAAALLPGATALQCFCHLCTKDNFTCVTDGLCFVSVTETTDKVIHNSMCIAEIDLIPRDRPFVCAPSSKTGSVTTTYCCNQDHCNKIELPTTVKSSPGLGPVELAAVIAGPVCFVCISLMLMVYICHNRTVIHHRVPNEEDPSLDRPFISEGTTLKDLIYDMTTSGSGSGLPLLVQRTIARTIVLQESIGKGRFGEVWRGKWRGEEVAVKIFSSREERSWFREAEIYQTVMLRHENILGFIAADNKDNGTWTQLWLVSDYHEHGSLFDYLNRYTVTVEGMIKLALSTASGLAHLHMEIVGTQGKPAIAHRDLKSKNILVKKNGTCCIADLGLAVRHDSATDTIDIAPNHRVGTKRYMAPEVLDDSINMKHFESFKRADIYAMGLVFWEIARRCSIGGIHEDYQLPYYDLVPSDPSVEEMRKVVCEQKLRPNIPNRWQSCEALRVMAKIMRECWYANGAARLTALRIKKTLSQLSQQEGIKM
In words: Inhibition of human recombinant TGFbR1 at 40 nM in presence of ATP by radiometric assay relative to control.

For assay [8], the target named is Cell division cycle 7-related protein kinase (Homo sapiens) (UniProt O00311). In words: Inhibition of human recombinant CDC7 at 500 nM in presence of ATP by radiometric assay relative to control.
For assay [9], the target named is T5, Serine/threonine-protein kinase Sgk1 (Homo sapiens) (UniProt O00141).
T5 sequence (whole entry): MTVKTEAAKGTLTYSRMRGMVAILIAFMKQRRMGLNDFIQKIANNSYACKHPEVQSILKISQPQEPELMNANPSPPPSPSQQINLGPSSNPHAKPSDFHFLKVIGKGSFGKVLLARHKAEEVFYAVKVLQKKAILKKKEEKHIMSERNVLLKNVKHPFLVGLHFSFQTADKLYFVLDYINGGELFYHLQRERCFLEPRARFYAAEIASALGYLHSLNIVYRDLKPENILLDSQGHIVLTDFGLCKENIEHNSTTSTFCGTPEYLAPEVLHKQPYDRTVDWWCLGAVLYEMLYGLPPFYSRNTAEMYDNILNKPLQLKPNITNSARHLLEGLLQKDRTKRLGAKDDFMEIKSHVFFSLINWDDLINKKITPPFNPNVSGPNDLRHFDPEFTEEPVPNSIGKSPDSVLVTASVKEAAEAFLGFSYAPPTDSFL
In words: Inhibition of human recombinant SGK1 at 500 nM in presence of ATP by radiometric assay relative to control.

For assay [10], the target named is T3, Serine/threonine-protein kinase 17A (Homo sapiens). In words: Inhibition of human recombinant DRAK1 at 500 nM in presence of ATP by radiometric assay relative to control.
For assay [11], the target named is RAF proto-oncogene serine/threonine-protein kinase (Homo sapiens) (UniProt P04049). In words: Inhibition of human recombinant RAF1 at 500 nM related to control ULK1.

Each structure is given as a SMILES string.

Sequence of 5'-AMP-activated protein kinase catalytic subunit alpha-1 (Homo sapiens) (Q13131 whole entry, looked up): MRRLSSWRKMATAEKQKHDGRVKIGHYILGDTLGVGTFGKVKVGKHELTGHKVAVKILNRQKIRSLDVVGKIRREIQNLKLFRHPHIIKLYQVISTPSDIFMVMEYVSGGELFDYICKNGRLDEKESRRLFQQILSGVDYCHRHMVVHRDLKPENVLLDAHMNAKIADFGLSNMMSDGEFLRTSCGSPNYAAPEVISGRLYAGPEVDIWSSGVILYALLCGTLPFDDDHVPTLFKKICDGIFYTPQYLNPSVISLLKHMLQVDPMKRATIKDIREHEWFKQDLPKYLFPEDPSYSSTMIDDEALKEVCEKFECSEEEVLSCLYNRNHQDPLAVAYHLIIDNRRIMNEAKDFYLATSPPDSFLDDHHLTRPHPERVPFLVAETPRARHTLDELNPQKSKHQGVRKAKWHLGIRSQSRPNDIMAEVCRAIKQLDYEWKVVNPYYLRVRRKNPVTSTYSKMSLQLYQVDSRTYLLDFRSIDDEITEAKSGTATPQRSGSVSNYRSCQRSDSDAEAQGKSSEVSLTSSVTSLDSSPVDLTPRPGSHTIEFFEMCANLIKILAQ
Sequence of Cyclin-dependent kinase 4 (Homo sapiens) (P11802 whole entry): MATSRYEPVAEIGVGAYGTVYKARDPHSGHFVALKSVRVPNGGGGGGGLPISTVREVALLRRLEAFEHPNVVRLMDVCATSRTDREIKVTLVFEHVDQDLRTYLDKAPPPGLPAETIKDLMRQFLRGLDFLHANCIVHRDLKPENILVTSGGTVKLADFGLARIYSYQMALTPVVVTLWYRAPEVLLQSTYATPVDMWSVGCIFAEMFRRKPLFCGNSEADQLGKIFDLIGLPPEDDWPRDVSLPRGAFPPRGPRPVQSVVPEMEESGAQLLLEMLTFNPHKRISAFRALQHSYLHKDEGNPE
Sequence of Tyrosine-protein kinase Fer (Homo sapiens) (P16591 whole entry, looked up): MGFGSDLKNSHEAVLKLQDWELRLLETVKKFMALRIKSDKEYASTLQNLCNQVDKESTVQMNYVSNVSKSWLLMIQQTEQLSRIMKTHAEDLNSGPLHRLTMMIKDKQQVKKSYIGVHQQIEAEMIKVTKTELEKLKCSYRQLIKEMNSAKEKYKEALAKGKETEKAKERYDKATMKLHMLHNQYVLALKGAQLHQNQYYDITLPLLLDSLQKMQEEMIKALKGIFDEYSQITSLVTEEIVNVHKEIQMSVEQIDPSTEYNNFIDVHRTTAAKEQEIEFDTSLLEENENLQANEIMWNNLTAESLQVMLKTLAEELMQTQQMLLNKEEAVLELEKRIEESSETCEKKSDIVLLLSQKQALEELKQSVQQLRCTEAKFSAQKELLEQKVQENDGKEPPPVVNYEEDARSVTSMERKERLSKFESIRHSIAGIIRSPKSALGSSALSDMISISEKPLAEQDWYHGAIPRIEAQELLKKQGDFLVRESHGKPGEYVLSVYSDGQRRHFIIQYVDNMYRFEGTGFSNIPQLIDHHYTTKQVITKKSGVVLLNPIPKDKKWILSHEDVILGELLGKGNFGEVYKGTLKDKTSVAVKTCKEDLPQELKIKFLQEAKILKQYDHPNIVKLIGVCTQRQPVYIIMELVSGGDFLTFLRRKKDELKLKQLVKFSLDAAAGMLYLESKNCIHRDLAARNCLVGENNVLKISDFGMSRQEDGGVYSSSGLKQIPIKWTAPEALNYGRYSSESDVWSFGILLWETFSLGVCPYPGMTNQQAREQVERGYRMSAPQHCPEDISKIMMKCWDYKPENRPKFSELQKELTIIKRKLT
Sequence of Cell division cycle 7-related protein kinase (Homo sapiens) (O00311 whole entry, looked up): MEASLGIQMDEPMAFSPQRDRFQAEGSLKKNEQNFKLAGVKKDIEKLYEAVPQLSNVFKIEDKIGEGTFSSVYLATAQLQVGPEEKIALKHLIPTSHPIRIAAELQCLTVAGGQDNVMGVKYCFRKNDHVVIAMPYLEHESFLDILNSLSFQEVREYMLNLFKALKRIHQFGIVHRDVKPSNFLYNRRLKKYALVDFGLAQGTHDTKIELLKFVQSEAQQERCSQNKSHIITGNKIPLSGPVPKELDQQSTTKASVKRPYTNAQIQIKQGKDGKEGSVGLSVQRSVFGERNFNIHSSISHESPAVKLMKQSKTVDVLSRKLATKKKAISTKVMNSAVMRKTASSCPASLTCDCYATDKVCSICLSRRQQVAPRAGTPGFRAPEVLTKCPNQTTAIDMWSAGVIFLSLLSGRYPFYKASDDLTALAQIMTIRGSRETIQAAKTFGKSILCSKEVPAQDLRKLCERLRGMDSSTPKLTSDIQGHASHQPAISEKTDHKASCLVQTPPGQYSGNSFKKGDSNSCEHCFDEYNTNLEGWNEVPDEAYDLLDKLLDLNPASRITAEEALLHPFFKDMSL
Sequence of RAF proto-oncogene serine/threonine-protein kinase (Homo sapiens) (P04049 whole entry): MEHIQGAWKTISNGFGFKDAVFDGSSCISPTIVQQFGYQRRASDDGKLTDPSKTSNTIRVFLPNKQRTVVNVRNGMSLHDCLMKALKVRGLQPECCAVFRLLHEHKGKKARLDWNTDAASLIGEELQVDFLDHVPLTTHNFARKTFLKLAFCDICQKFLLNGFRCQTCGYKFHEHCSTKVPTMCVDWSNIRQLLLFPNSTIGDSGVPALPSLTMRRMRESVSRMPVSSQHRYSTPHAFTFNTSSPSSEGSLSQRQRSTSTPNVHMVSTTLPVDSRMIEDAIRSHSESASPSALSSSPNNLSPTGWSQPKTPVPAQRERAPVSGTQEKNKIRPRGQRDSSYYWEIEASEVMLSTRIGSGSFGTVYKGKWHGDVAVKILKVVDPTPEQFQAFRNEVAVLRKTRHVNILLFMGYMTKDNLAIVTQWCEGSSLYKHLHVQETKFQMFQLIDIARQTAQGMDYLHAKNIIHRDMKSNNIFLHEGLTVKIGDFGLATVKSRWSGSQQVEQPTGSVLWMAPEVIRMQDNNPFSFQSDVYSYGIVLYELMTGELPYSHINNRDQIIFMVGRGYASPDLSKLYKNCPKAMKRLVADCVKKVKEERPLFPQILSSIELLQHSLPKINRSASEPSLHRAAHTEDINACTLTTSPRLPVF

`CC(C)[C@H](NC(=O)c1cc(-c2cnn3cc(-c4ccc(OCCN5CCCCC5)cc4)cnc23)cs1)C(F)(F)F`: the results for the inhibition in assay [1] and in assay [3] were 0% and 58%, respectively. Further, the fold change (FC) in assay [2] was determined as 0.06.

For the compound `O=C(N[C@@H](C1CC1)C(F)(F)F)c1cc(-c2cnn3cc(-c4ccc(F)cc4)cnc23)cs1`, the inhibition in [4], in assay [5] and in [7] was 0% in each case. Further, the fold change (FC) in [6] was 1.07.

In the case of `CNC(=O)c1ccccc1Oc1nc(Nc2cc(OC)c(OC)c(OC)c2)ncc1Br`, the inhibition in assay [8] was 0%; in [9], 2%; in assay [10] it was 0%. For the same compound, the fold change (FC) in assay [11] is 0.15.

The values above are taken from ChEMBL document CHEMBL5653631, “A Potent and Selective ULK1 Inhibitor Suppresses Autophagy and Sensitizes Cancer Cells to Nutrient Stress” (iScience, 2018).
